Assay results published in ChEMBL document CHEMBL2046381, “Defining the mechanism of action and enzymatic selectivity of psammaplin A against its epigenetic targets” (J Med Chem, 2012).
The source made the active and inactive calls. The rule behind the calls is not given here.

How the values were obtained:
Histone deacetylase 1 = Histone deacetylase 1 (Homo sapiens, UniProt Q13547); test: Inhibition of HDAC1 in human MCF7 cells assessed as up-regulation of acetylated histone H3 protein level at 5 uM after 24 hrs by Western blot analysis; type: cell-based
Sequence of Histone deacetylase 1 (Q13547 whole entry): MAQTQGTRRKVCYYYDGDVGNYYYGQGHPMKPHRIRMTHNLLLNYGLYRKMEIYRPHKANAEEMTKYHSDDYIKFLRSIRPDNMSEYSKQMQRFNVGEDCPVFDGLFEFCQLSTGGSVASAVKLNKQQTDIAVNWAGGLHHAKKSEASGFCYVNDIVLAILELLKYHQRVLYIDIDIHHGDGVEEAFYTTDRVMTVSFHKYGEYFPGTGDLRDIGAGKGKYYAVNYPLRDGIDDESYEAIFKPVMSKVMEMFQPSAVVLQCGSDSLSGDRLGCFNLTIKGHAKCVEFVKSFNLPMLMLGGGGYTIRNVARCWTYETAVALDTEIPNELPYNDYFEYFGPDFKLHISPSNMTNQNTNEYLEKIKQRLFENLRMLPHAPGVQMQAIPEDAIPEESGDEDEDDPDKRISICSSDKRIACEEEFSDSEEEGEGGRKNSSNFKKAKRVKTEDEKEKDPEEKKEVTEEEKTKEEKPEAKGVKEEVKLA
Outline: (§1)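 MCF7 cells (5 × 10^6 per T75 flask) treated 24 h, harvested by trypsinization, lysed in RIPA on ice; 50 μg total protein resolved on 12% SDS-PAGE, transferred to nitrocellulose and probed for histone, acetylated histone, tubulin, acetylated tubulin, p21 and actin. Untreated cells as negative control.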

MCF7 [1] = test: Growth inhibition of human MCF7 cells after 96 hrs by sulphorhodamine B assay; type: functional; settings: MCF7, 96 h
Outline: (§2)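 SRB growth assay; MCF7 and WI38 seeded 4000 cells/well, A549 2000 cells/well, attached overnight, then exposed to freshly made drug solutions (0.1 to 50 μM) for 96 h. Fixed with cold 10% TCA, stained with 0.4% SRB; absorbance at 540 nm as percent of untreated control, IC50 from mean absorbance.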

A549 = test: Growth inhibition of human A549 cells after 96 hrs by sulphorhodamine B assay; type: functional; settings: A549, 96 h; outline: as §2
Bacteria [2] = test: Inhibition of bacterial DNA cytosine-C5 methyltransferase, M.SssI at 5 uM
Outline: (§3)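 One unit M.SssI with 1 μg bacteriophage λ DNA in NEBuffer2 (pH 7.9, 1 mM DTT) plus 160 μM SAM, ±inhibitor, 2 h at 37 °C; heat-inactivated 65 °C 20 min. Methylation read by BstUI digestion (10 units, 1 h 60 °C) and 1.5% agarose gel electrophoresis; run four times with positive and negative controls.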

[3] = Growth inhibition of human WI38 cells after 96 hrs by sulphorhodamine B assay; type: cell-based; settings: WI-38 cells; outline: as §2
[4] = Inhibition of HDAC in cell extract based assay
[5] = biological target: T1, Protein deacetylase HDAC6 (Homo sapiens) (UniProt Q9UBN7); test: Inhibition of HDAC6 in human MCF7 cells assessed as change in tubulin acetylation level at 5 uM after 24 hrs by Western blot analysis; type: cell-based; outline: as §1
T1 sequence (whole entry): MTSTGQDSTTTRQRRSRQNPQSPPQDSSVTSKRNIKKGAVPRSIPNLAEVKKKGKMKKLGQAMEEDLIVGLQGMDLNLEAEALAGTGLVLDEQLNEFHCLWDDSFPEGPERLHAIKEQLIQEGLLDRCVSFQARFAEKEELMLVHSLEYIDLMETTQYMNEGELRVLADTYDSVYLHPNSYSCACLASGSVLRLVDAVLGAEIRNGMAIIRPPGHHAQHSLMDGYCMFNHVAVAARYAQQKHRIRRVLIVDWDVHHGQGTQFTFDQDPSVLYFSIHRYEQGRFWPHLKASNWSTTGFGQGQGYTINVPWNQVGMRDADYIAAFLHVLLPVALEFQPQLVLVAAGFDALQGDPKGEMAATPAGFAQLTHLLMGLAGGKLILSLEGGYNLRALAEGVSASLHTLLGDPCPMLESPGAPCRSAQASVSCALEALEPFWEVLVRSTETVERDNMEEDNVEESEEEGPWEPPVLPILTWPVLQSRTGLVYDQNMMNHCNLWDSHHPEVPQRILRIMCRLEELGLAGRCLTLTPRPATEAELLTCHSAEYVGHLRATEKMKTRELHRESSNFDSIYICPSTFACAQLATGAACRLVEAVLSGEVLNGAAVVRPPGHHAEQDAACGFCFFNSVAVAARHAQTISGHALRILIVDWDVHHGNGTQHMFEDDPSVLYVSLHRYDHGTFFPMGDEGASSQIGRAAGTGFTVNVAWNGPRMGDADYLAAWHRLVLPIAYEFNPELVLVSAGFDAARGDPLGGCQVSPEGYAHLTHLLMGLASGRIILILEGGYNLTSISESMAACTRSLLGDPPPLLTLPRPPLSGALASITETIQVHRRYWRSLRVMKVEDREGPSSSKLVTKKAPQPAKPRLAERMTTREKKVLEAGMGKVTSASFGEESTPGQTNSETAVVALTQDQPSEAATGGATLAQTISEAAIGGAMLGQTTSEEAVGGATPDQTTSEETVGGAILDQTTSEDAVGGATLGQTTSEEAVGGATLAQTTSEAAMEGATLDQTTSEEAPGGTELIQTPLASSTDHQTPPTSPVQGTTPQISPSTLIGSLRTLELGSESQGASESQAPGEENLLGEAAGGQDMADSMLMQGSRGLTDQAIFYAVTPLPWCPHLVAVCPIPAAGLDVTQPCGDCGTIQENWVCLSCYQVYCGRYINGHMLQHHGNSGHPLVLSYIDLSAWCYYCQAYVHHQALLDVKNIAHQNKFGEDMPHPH

MCF7 [6] = test: Inhibition of Class 1 histone deacetylase in human MCF7 cells assessed as up-regulation of p21 protein level at 5 uM after 24 hrs by Western blot analysis; type: cell-based; outline: as §1
[7] = biological target: DNA (cytosine-5)-methyltransferase 1 (Homo sapiens, UniProt P26358); test: Inhibition of semi-purified DNMT1
Sequence of DNA (cytosine-5)-methyltransferase 1 (P26358 whole entry): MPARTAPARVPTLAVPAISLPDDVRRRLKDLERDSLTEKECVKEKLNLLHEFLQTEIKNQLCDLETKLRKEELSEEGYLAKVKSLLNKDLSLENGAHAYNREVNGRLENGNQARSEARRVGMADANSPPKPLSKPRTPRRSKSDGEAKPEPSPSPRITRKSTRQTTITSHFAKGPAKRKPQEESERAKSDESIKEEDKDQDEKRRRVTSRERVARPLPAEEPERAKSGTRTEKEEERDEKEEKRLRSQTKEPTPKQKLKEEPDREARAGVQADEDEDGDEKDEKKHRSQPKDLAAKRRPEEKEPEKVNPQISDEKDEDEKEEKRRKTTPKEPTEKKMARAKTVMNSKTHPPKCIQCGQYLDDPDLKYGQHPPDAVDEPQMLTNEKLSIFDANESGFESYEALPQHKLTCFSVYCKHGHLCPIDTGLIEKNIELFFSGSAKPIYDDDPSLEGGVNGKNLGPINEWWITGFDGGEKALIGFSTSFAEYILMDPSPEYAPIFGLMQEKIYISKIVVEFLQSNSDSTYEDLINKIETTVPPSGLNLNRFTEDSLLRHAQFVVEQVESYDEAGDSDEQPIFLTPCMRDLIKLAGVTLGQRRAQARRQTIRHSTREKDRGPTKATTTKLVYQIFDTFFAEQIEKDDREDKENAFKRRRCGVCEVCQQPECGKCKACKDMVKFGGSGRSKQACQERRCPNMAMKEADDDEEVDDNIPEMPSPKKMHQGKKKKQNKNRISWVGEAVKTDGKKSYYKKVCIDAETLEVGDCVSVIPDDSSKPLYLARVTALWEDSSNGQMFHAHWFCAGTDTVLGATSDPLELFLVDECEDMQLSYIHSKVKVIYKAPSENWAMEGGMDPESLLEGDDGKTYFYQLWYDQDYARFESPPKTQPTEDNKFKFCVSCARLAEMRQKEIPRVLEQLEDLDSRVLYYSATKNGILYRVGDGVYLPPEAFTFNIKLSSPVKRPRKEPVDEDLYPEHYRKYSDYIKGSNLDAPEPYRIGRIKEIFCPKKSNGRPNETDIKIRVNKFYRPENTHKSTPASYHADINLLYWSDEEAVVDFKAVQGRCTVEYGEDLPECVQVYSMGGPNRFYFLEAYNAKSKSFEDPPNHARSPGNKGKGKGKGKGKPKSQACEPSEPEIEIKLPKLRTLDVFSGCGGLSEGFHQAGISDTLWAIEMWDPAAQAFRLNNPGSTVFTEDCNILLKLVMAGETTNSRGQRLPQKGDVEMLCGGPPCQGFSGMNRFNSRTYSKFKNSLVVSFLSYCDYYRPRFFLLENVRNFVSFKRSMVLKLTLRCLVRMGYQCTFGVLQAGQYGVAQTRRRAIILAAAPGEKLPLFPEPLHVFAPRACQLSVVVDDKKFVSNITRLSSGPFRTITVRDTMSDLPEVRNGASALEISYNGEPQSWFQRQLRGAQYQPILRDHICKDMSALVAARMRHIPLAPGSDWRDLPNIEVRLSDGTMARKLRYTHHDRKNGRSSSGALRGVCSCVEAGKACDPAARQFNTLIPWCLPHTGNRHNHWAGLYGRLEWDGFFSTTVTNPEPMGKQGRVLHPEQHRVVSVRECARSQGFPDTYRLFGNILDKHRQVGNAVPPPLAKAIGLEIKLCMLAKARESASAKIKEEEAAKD

Bacteria [8] = test: Inhibition of bacterial DNA cytosine-C5 methyltransferase, M.SssI at 50 uM; outline: as §3

inhibition (Histone deacetylase 1): Active
GI50 (MCF7 [1]): 1270 nM
GI50 (A549): 7500 nM
inhibition (Bacteria [2]): Active
IC50 [4]: 4.2 nM
inhibition [5]: inactive
IC50 [7]: 18.6 nM
inhibition (Bacteria [8]): Active
SMILES: O=C(NCCSSCCNC(=O)/C(Cc1ccc(O)c(Br)c1)=N/O)/C(Cc1ccc(O)c(Br)c1)=N/O [PSAMMAPLIN A]
GI50 at 96 h [3]: 3440 nM
inhibition (MCF7 [6]): Active
